Test results taken from ChEMBL document CHEMBL4196195, “( R)- N-(1-Methyl-2-hydroxyethyl)-13-( S)-methyl-arachidonamide (AMG315): A Novel Chiral Potent Endocannabinoid Ligand with Stability to Metabolizing Enzymes” (J Med Chem, 2018).
The source made the active and inactive calls.

How the values were obtained:
[1] = molecular target: T1, FAAH (fatty-acid amide hydrolase 1) (Homo sapiens, UniProt O00519); assay: Stability assessed as human FAAH-mediated compound hydrolysis by LC-MS/MS analysis; assay type: ADME; settings: human FAAH (fatty-acid amide hydrolase 1), read-out: Stability
T1 sequence (O00519 whole entry): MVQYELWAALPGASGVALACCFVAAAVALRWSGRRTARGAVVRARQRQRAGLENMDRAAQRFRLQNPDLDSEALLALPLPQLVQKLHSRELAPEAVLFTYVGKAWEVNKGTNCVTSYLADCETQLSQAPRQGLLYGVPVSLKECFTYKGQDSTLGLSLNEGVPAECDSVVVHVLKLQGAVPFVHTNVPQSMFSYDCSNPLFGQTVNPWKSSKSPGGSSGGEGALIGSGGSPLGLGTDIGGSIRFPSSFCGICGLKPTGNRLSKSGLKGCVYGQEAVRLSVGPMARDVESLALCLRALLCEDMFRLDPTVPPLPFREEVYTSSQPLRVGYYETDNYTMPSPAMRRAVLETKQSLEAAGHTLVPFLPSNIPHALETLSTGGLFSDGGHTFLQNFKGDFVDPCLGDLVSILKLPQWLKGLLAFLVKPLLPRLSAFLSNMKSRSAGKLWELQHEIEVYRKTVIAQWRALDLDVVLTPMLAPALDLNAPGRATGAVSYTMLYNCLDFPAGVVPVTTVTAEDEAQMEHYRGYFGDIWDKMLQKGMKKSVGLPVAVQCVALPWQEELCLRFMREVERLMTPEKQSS
How it was run: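 Expressed, partially purified rat or human FAAH incubated with compound, or AEA as reference substrate, for 30 min. Aliquots at time points quenched in acetonitrile to precipitate protein. Remaining compound measured by LC-MS/MS on a cyano column with 10 mM ammonium acetate pH 7.3/methanol at 0.5 mL/min.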

Cannabinoid receptor 2 = Cannabinoid receptor 2 (Mus musculus, UniProt P47936); assay: Displacement of [3H]CP-55,940 from mouse CB2 receptor expressed in HEK293 cell membranes in absence of FAAH inhibitor PMSF by radioligand binding assay
Cannabinoid receptor 2, sequence (P47936 whole entry): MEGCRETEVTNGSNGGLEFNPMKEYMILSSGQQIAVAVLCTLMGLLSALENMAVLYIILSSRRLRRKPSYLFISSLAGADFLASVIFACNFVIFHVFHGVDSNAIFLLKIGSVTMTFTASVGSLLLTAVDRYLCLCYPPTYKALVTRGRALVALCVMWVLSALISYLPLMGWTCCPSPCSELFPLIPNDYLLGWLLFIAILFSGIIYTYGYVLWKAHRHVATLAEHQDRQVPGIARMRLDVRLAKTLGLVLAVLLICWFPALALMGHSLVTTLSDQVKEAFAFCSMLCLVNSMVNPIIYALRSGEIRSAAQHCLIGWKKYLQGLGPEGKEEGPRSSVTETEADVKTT
How it was run: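 Membranes from HEK293 cells expressing human or mouse CB2 (preparations lacking FAAH activity), competing against [3H]CP-55,940. IC50 by nonlinear regression, converted to Ki. Three independent experiments run in triplicate; Ki is the mean of the three.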

Cannabinoid receptor 1 [2] = molecular target: T2, Cannabinoid receptor 1 (Rattus norvegicus, UniProt P20272); assay: Displacement of [3H]CP-55,940 from CB1 receptor in rat brain membranes in absence of FAAH inhibitor PMSF by radioligand binding assay; assay type: cell membranes, Membrane
T2 sequence (P20272 whole entry): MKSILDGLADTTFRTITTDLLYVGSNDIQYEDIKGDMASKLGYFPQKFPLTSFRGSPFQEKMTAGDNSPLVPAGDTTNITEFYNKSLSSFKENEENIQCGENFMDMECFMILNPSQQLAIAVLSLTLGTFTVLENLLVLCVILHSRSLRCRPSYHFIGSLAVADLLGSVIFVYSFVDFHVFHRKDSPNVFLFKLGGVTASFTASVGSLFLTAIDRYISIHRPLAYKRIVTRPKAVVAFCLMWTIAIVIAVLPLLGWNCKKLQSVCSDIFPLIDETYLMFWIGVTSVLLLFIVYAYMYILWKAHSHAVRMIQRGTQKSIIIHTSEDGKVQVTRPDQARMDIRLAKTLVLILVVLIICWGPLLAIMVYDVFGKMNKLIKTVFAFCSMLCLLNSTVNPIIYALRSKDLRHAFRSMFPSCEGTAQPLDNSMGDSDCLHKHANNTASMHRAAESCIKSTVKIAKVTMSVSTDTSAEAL

Mus musculus [3] = assay: Effect on mechanical paw withdrawal threshold of contralateral paw in CB1 receptor knockout CD1 mouse model of CFA-induced inflammatory pain at 5 mg/kg, ip measured at 10 to 120 mins post injection; assay type: ADME, organism-based; settings: in vivo
How it was run: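 Wild-type CD1 or CB1 KO (CD1 background) adult male mice. Unilateral intraplantar CFA:saline 1:1 (20 μL) into right hind paw, 48 h before ip dosing (5 mL/kg); vehicle controls. Threshold of the uninjected contralateral paw measured by electronic von Frey (90 g probe), duplicate readings averaged, at 10, 30, 60, 120 min post-dose. Two-way mixed ANOVA.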

Mus musculus [4] = assay: Antiallodynic activity in CD1 mouse model of CFA-induced inflammatory pain assessed as increase in CFA-reduced mechanical paw withdrawal threshold at 5 mg/kg, ip measured at 120 mins post injection; assay type: functional, organism-based
How it was run: (§1)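 Adult male mice (39 ± 10 g), wild-type CD1 or CB1 KO on CD1 background, single housed. CFA:saline 1:1 (20 μL) injected intraplantar into right hind paw; 48 h allowed before dosing. Drug given ip in 5 mL/kg, vehicle group included. Electronic von Frey (90 g probe) after ≥30 min habituation, read in duplicate per paw, at baseline, 48 h post-CFA and 10, 30, 60, 120 min post-dose. Two-way mixed ANOVA with Bonferroni post hoc tests.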

Cannabinoid receptor 1 [5] = molecular target: T2, Cannabinoid receptor 1; assay: Displacement of [3H]CP-55,940 from CB1 receptor in rat brain membranes in presence of FAAH inhibitor PMSF by radioligand binding assay; assay type: cell membranes, Membrane
Mus musculus [6] = assay: Antiallodynic activity in CD1 mouse model of CFA-induced inflammatory pain assessed as increase in CFA-reduced mechanical paw withdrawal threshold at 5 mg/kg, ip measured up to 30 mins post injection; assay type: functional, organism-based; how it was run: as §1
[7] = molecular target: T3, Prostaglandin G/H synthase 2 (Mus musculus, UniProt Q05769); assay: Stability assessed as mouse COX2-mediated compound oxidation by measuring oxygen consumption by polarographic assay; assay type: ADME
T3 sequence (Q05769 whole entry): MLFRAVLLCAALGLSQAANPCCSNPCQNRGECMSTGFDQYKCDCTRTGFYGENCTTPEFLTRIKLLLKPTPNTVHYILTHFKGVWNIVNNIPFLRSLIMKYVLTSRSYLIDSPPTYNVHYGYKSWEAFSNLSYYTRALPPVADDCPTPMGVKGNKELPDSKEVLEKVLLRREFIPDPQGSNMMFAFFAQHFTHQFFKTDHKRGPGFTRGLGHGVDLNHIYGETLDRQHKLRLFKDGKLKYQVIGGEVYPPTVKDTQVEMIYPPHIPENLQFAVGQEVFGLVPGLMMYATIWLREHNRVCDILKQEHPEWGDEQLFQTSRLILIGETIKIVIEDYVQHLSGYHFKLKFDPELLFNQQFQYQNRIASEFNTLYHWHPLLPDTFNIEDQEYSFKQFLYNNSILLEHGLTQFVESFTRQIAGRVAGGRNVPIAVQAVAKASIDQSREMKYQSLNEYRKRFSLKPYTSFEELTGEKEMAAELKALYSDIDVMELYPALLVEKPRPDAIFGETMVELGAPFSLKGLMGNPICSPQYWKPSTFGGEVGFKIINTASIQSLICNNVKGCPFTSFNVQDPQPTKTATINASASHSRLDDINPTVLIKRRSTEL

[8] = molecular target: T4, ABHD6 (monoacylglycerol lipase ABHD6) (Homo sapiens, UniProt Q9BV23); assay: Stability assessed as human ABHD6-mediated compound hydrolysis by HPLC analysis; assay type: ADME; settings: read-out: Stability
T4 sequence (Q9BV23 whole entry): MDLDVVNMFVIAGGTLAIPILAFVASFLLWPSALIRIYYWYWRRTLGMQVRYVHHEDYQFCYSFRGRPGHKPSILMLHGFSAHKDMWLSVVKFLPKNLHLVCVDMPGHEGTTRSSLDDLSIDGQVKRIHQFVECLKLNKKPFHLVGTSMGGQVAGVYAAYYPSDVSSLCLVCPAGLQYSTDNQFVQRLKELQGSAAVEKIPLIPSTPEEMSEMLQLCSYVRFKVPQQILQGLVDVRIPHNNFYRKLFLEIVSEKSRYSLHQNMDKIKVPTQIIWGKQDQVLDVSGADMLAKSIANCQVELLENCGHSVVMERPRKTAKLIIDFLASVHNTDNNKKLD
How it was run: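 Human MGL or ABHD6 expressed in E. coli BL21(DE3); cell lysate in 150 mM NaCl, 50 mM Tris, 1% Triton X-100, pH 8.0. Lysate (0.5 µg total protein) incubated at 37 °C with compound or 2-AG reference for 30 min. Samples at 0–30 min quenched in acetonitrile. Analysed by C18 reversed-phase HPLC with UV at 204 nm against external standards.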

## CCCCC/C=C\[C@H](C)/C=C\C/C=C\C/C=C\CCCC(=O)N[C@H](C)CO
[1]
  half-life: 30 min
Cannabinoid receptor 2
  Ki: 653 nM
Cannabinoid receptor 1 [2]
  Ki: 7.8 nM
Mus musculus [3]
  Activity: Non-Toxic
Mus musculus [4]
  Activity: inactive
Cannabinoid receptor 1 [5]
  Ki: 8.9 nM
Mus musculus [6]
  Activity: Active
[7]
  Stability: Stable
[8]
  half-life: 30 min
